# Results taken from ChEMBL document CHEMBL1135463 (J Med Chem, 2002).
# Calls of active or inactive are those of the source. No cut-off for these calls is given here.
# Legend:
# Neisseria gonorrhoeae = experiment: The minimum inhibitory concentration (MIC) that inhibits all visible growth of the Neisseria gonorrhoeae (bacteria); assay type: functional
# Outline: (§1)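 Broth microdilution following NCCLS reference methods (M7-A4 for aerobic bacteria, the yeast broth dilution standard for fungi). MIC is the lowest compound concentration giving optically clear wells, with no visible growth of the test organism.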
# P388 [1] = experiment: In vitro inhibition of P388 (murine leukemia) cell proliferation.; assay type: functional; details: Mus musculus, read-out: ED50 (the source's name)
# BXPC-3 [2] = experiment: In vitro growth inhibition of BXPC-3 (human pancreatic adenocarcinoma) cell line.; assay type: functional
# DU-145 [3] = experiment: In vitro growth inhibition of DU-145 (human prostate carcinoma) cell line.; assay type: functional
# KM-20L2 [4] = experiment: In vitro growth inhibition of KM20L2 cell line.; assay type: functional; details: Homo sapiens
# [5] = In vitro growth inhibition of NCI-H460 (human non-small cell lung carcinoma) cell line.; assay type: functional
# MCF7 = experiment: Cell growth inhibition of breast MCF-7 cells, expressed as 50% reduction in the net protein increase; assay type: functional; details: Homo sapiens
# SF-268 (Homo sapiens) = experiment: The concentration causing 50% reduction in the net protein increase (cell growth inhibition, GI50) against central nervous system (CNS) SF-268 cells
# Candida albicans = experiment: The minimum inhibitory concentration (MIC) that inhibits all visible growth of the Candida albicans (fungus) at 64 ug/mL; NI is no inhibition; assay type: functional, organism-based; outline: as §1
# Cryptococcus neoformans = experiment: Minimum inhibitory concentration (MIC) that inhibits all visible growth of the Cryptococcus neoformans (fungus) at 64 ug/mL; NI is no inhibition; assay type: functional, organism-based; outline: as §1
# Enterobacter cloacae = experiment: The minimum inhibitory concentration (MIC) that inhibits all visible growth of the Enterobacter cloacae (bacteria) at 64 ug/mL; NI is no inhibition; assay type: functional, organism-based; outline: as §1
# Enterococcus faecalis [6] = experiment: the minimum inhibitory concentration (MIC) that inhibits all visible growth of the Enterococcus faecalis (bacteria) at 64 ug/mL; NI is no inhibition; assay type: functional, organism-based; outline: as §1
# Escherichia coli = experiment: The minimum inhibitory concentration (MIC) that inhibits all visible growth of the Escherichia coli (bacteria) at 64 ug/mL; NI is no inhibition; assay type: functional, organism-based; outline: as §1
# Enterococcus faecalis [7] = experiment: The minimum inhibitory concentration (MIC) that inhibits all visible growth of the Enterococcus faecalis (bacteria) at 64 ug/mL; NI is no inhibition; assay type: functional, organism-based; outline: as §1
# Micrococcus luteus = experiment: the minimum inhibitory concentration (MIC) that inhibits all visible growth of the Micrococcus luteus (bacteria) at 64 ug/mL; NI is no inhibition; assay type: functional, organism-based; outline: as §1
# SF-268 [8] = experiment: In vitro growth inhibition of central nervous system SF-268 cell line.; assay type: functional; details: Homo sapiens
# Staphylococcus aureus = experiment: The minimum inhibitory concentration (MIC) that inhibits all visible growth of the Staphylococcus aureus (bacteria) at 64 ug/mL; NI is no inhibition; assay type: functional, organism-based; outline: as §1
# [9] = tested on: Stenotrophomonas maltophilia; experiment: The minimum inhibitory concentration (MIC) that inhibits all visible growth of the Stenotrophomonas maltophilia (bacteria) at 64 ug/mL; NI is no inhibition; assay type: functional, organism-based; outline: as §1
# Streptococcus pneumoniae [10] = experiment: The minimum inhibitory concentration (MIC) that inhibits all visible growth of the Streptococcus pneumoniae (bacteria); assay type: functional; outline: as §1
# BXPC-3 [11] = experiment: Cell growth inhibition against pancreatic BXPC-3 cells, 50% reduction in the net protein increase; assay type: functional; details: Homo sapiens
# Outline: (§2)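 Human tumour lines kept in 5% FBS/RPMI-1640, plated and incubated 24 h before compound dilutions were added. Exposure 48 h, then TCA fixation, washing and sulforhodamine B staining, with optical density read on a plate reader. GI50 is the concentration giving a 50% reduction in net protein increase, calculated from the OD data.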
# DU-145 [12] = experiment: Cell growth inhibition of prostate DU-145 cells, expressed as 50% reduction in the net protein increase; assay type: functional; details: Homo sapiens; outline: as §2
# KM-20L2 [13] = experiment: Cell growth inhibition of colon KM20L2 cells, expressed as 50% reduction in the net protein increase; assay type: functional; details: Homo sapiens; outline: as §2
# NCI-H460 = experiment: Cell growth inhibition of lung-NSC NCI-H460 cells, expressed as 50% reduction in the net protein increase; assay type: functional; details: Homo sapiens; outline: as §2
# P388 [14] = experiment: Evaluated for cell growth inhibition of the mouse leukemia P388 cells in 10% horse serum/Fisher media; assay type: functional; details: read-out: ED50 (the source's name)
# Outline: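 Murine P388 leukaemia cells grown in 10% horse serum/Fisher medium, incubated 24 h, then compound dilutions added. After 48 h, cells counted on a Coulter Z1 particle counter and the ED50 for growth inhibition calculated.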
# SF-268 [15] = experiment: Cell growth inhibition of central nervous system (CNS) SF-268 cells, expressed as 50% reduction in the net protein increase; assay type: functional; details: Homo sapiens; outline: as §2
# Streptococcus pneumoniae [16] = experiment: The minimum inhibitory concentration (MIC) that inhibits all visible growth of the Streptococcus pneumoniae (bacteria) at 64 ug/mL; NI is no inhibition; assay type: functional, organism-based; outline: as §1
# Tubulin (Bos taurus) [17] = biological target: T1, Tubulin (Bos taurus) (UniProt Q6B856+Q862L2+Q862F3); experiment: Inhibition of radiolabeled [3H]colchicine binding to tubulin at a concentration of 2 uM of the compound; assay type: protein assay
# Outline: (§3)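 [3H]colchicine 5.0 µM incubated with tubulin 1.0 µM plus inhibitor at the stated level, 10 min at 37 °C, then colchicine binding measured. Reported as percent inhibition.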
# Tubulin (Bos taurus) [18] = biological target: T1, Tubulin (Bos taurus); experiment: Inhibition of radiolabeled [3H]colchicine binding to tubulin at a concentration of 5 uM of the compound; assay type: protein assay; outline: as §3
# Tubulin = Tubulin (Bos taurus, UniProt Q6B856+Q862L2+Q862F3); experiment: Inhibition of tubulin polymerization reported as IC50; assay type: functional
SMILES,MIC (Neisseria gonorrhoeae),EC50 (P388 [1]),GI50 (BXPC-3 [2]),GI50 (DU-145 [3]),GI50 (MCF7),MIC (Candida albicans),MIC (Cryptococcus neoformans),MIC (Enterobacter cloacae),MIC (Enterococcus faecalis [6]),MIC (Escherichia coli),MIC (Enterococcus faecalis [7]),MIC (Micrococcus luteus),MIC (Staphylococcus aureus),MIC [9],GI50 (KM-20L2 [4]),GI50 [5],GI50 (SF-268 [8]),also measured
COc1cc(/C=C/c2ccc(O)cc2)cc(OC)c1 [PTEROSTILBENE],,4.87 µg/mL,6.5 µg/mL,2.7 µg/mL,2.3 µg/mL,,,,,,,,,,3.4 µg/mL,2.7 µg/mL,,GI50 (SF-268 (Homo sapiens)): 4.3 µg/mL
COc1cc(OC)cc(C(O)c2ccc(O)cc2)c1 (centres undefined),4 µg/mL,> 10 µg/mL,1.3 µg/mL,5.8 µg/mL,2 µg/mL,inactive,inactive,inactive,inactive,inactive,inactive,inactive,inactive,inactive,5.3 µg/mL,2.3 µg/mL,0.65 µg/mL,MIC (Streptococcus pneumoniae [10]): 16 µg/mL
COc1ccc(/C=C/c2cc(O)cc(O)c2)cc1 [RESVERATROL 4'-METHYL ETHER],,28.9 µg/mL,6.3 µg/mL,2.7 µg/mL,3.4 µg/mL,,,,,,,,,,3.8 µg/mL,6.8 µg/mL,3.1 µg/mL,

# Now from value to compound, other results behind:
MIC (Neisseria gonorrhoeae),EC50 (P388 [1]),GI50 (BXPC-3 [2]),GI50 (DU-145 [3]),GI50 (MCF7),MIC (Candida albicans),MIC (Cryptococcus neoformans),MIC (Enterobacter cloacae),MIC (Enterococcus faecalis [6]),MIC (Escherichia coli),MIC (Enterococcus faecalis [7]),MIC (Micrococcus luteus),MIC (Staphylococcus aureus),MIC [9],SMILES,GI50 (KM-20L2 [4]),GI50 [5],GI50 (SF-268 [8]),also measured
16 µg/mL,4.49 µg/mL,,,,,,,,,,,,,Oc1ccc(/C=C/c2cc(O)cc(O)c2)cc1 [RESVERATROL],,,,
32 µg/mL,,,,,inactive,inactive,inactive,inactive,inactive,inactive,inactive,inactive,inactive,COc1ccc(C(=O)c2cc(OC)cc(OC)c2)cc1,,,,GI50 (BXPC-3 [11]): 0.42 µg/mL; GI50 (DU-145 [12]): 1.2 µg/mL; GI50 (KM-20L2 [13]): 0.42 µg/mL; GI50 (NCI-H460): 0.53 µg/mL; EC50 (P388 [14]): 1.23 µg/mL; GI50 (SF-268 [15]): 0.86 µg/mL; MIC (Streptococcus pneumoniae [16]): inactive; inhibition (Tubulin (Bos taurus) [17]): 47%; inhibition (Tubulin (Bos taurus) [18]): 69%; IC50 (Tubulin): 2600 nM
